Assay [1] concerns HT-29. In words: Cytotoxicity against human HT-29. The class given is functional. The gist of the method: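 HT-29 human colon cells obtained from the American Type Culture Collection; cytotoxicity reported as ED50 in µg/mL.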
Assay [2] concerns P388. In words: Cytotoxicity against mouse P388. The format is functional. A digest of the protocol:
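Murine P-388 leukemia cells were a gift from an academic laboratory; cytotoxicity reported as ED50 in µg/mL.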

Where [3] appears, read: read-out: ED50 (the source's name).

Values after ≈ are worked out from the molar mass of the structure shown.

For the compound `C=C1CC[C@@H]2CCC3=C(C(=O)[C@@H](/C(C)=C/[C@@H](OC(C)=O)C1)[C@H]3O)C2(C)C`, the Activity entry in assay [1] and in assay [2] was “Not toxic” throughout.

Regarding `C=C1CC[C@@H]2CCC3=C(C2(C)C)[C@@](OC)(C/C(C)=C/[C@@H](O)C1)OC3=O`, the Activity result in assay [1] and in assay [2] was “Not toxic” each time.

With `C=C1CC[C@@H]2CCC3=C(C(=O)[C@H](C3=O)/C(C)=C/[C@@H](OC(C)=O)C1)C2(C)C`, the Activity result in assay [1] and in assay [2] was “Not toxic” throughout.

Take `CC(C)[C@@H](C)[C@@]1(C)C[C@@H]1[C@@H](C)[C@H]1CC[C@@H]([C@@H]2C[C@H]3O[C@]34C[C@@H](O)CC[C@]4(C)C2=O)[C@]1(C)CCO`: the Activity entry in assay [1] and in assay [2] was “Not toxic” throughout.

With `C=C1CC[C@@H]2CCC3=C(C(=O)[C@H]([C@H]3O)[C@@]3(C)O[C@@H]3[C@@H](O)C1)C2(C)C`, the Activity entry in assay [1] and in assay [2] was “Not toxic” in each case.

Regarding `CC(C)CCC[C@@H](C)[C@H]1CC[C@@H]([C@@H]2C[C@H]3O[C@]34C[C@@H](O)CC[C@]4(C)C2=O)[C@]1(C)CCO`, the EC50 in assay [1] (setting [3]) worked out at 1 µg/mL (≈ 2.3 µM). Moreover, the Activity result in assay [2] was “Not toxic”.

For the compound `C=C1CC[C@@H]2CCC3=C(C(=O)[C@H](C3=O)/C(C)=C/[C@@H](O)C1)C2(C)C`, the Activity entry in assay [1] and in assay [2] was “Not toxic” each time.

As for `C=C1CC[C@@H]2CC[C@@H](O)[C@@](O)(C(=O)C/C(C)=C/[C@@H](O)C1)C2(C)C`, the Activity entry in assay [1] and in assay [2] was “Not toxic” throughout.

As for `C=C1CC[C@@H]2CC[C@H](O)[C@@](O)(C(=O)C/C(C)=C/[C@@H](O)C1)C2(C)C`, the Activity result in assay [1] and in assay [2] was “Not toxic” each time.

`C=C1CC[C@@H]2O[C@@]2(C)CC[C@@H]2/C(=C/C=C/C(C)C)C(=O)OC[C@@H]12`: the Activity entry in assay [1] and in assay [2] was “Not toxic” each time.

With `C=C1CC[C@@H]2CC[C@H](OC(=O)C/C(C)=C/[C@@H](O)C1)C(=O)C2(C)C`, the Activity entry in assay [1] and in assay [2] was “Not toxic” in each case.

As to `C=C1CC[C@@H]2CCC3=C([C@@H](C/C(C)=C/[C@@H](O)C1)OC3=O)C2(C)C` [CESPITULARIN O], the Activity entry in assay [1] is “Not toxic”. For the same compound, in assay [2] (setting [3]), the EC50 worked out at 3.4 µg/mL (≈ 10.7 µM).

These data come from ChEMBL document CHEMBL1158041, “Diterpenoids, norditerpenoids, and secosteroids from the Formosan soft coral Cespitularia hypotentaculata” (2006).
